The text below walks through data of ChEMBL document CHEMBL3352173, “Optimization of pyrrolamide topoisomerase II inhibitors toward identification of an antibacterial clinical candidate (AZD5099)” (J Med Chem, 2014).

Converted amounts (≈) assume the structure as drawn.

In data set [1] the test system is Staphylococcus aureus. In words: Antimicrobial activity against methicillin, quinolone-resistant Staphylococcus aureus by broth microdilution/CLSI method. The class given is functional. Conditions: Staphylococcus aureus; read-out: MIC.
Data set [2] concerns Escherichia coli. In words: Antimicrobial activity against Escherichia coli tolC- by broth microdilution/CLSI method. The class given is functional. Conditions: Escherichia coli; read-out: MIC.
Data set [3] relates to Staphylococcus aureus. In words: Antimicrobial activity against methicillin-sensitive Staphylococcus aureus by broth microdilution/CLSI method. The class given is functional. Conditions: Staphylococcus aureus; read-out: MIC.
The nature of data set [4]: Solubility of the compound. The class given is physicochemical.
Data set [5] deals with DNA gyrase subunit B (Staphylococcus aureus, UniProt P0A0K8). In words: Inhibition of ATPase activity of Staphylococcus aureus GyrB. A digest of the protocol:
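IC50 was determined against S. aureus GyrB in the routine screening assay. The enzyme concentration limits resolution below 10 nM.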

Data set [6] in a line: Ratio of MIC for methicillin, quinolone-resistant Staphylococcus aureus to fraction unbound in human plasma. The class given is ADME.
Data set [7] relates to Streptococcus pneumoniae. In words: Antibacterial activity against Streptococcus pneumoniae by broth microdilution/CLSI method. The class given is functional. The note with it: Streptococcus pneumoniae; read-out: MIC.
In data set [8] the test system is Moraxella catarrhalis. In words: Antimicrobial activity against Moraxella catarrhalis by broth microdilution/CLSI method. Conditions: Moraxella catarrhalis; read-out: MIC. The class given is functional.
The test system of data set [9] is Escherichia coli. In words: Antimicrobial activity against wild-type Escherichia coli Eco523 by broth microdilution/CLSI method. The class given is functional. Conditions: Escherichia coli, Eco523; read-out: MIC.
Data set [10] has as its system Haemophilus influenzae. In words: Antimicrobial activity against Haemophilus influenzae by broth microdilution/CLSI method. The class given is functional. Conditions: Haemophilus influenzae; read-out: MIC.
A short description of data set [11]: Percentage unbound in human plasma. The class given is ADME, cell-free.
A short description of data set [12]: Clearance in rat at 10 mg/kg, iv. The class given is ADME, organism-based. More on the design: dose 10 mg/kg, route intravenous. Conditions: in vivo.
The test system of data set [13] is Streptococcus pyogenes. In words: Antimicrobial activity against Streptococcus pyogenes by broth microdilution/CLSI method. The class given is functional.
Data set [14] is described as follows: Octanol-phosphate buffer distribution coefficient, log D of the compound at pH 7.4 by shake flask method. The class given is physicochemical.

Chain of DNA gyrase subunit B (P0A0K8 whole entry): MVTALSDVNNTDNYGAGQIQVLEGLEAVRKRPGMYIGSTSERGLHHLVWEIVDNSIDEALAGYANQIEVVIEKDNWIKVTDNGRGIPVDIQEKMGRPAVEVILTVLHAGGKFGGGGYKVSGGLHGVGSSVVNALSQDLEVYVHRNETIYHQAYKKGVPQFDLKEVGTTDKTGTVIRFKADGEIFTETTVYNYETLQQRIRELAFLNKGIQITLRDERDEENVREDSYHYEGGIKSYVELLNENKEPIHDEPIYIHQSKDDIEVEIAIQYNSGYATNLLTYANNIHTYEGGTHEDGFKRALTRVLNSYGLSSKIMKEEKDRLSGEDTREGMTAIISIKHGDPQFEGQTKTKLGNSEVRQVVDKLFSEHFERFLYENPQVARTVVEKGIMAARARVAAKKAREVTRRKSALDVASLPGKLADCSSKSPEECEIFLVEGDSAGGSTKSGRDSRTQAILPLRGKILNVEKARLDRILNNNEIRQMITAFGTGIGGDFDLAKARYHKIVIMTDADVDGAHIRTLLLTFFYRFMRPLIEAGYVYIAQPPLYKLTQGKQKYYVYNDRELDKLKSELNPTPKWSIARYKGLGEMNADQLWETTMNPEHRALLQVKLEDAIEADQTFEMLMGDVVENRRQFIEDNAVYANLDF

Consider `CO[C@H]1CN(c2nc(C(=O)NCC3(C)OCCO3)c(C(=O)O)s2)CC[C@H]1NC(=O)c1[nH]c(C)c(Cl)c1Cl`, for which the MIC in [1] is 0.084 µg/mL (≈ 0.146 µM); in data set [2], 0.5 µg/mL (≈ 0.867 µM); in data set [3], 0.063 µg/mL (≈ 0.109 µM); in data set [7] it was 0.016 µg/mL (≈ 0.0278 µM); in data set [8] it was 0.016 µg/mL (≈ 0.0278 µM); in data set [9], 11 µg/mL (≈ 19.1 µM). The results for the MIC in data set [10] and in data set [13] were 0.11 µg/mL (≈ 0.191 µM) and 0.016 µg/mL (≈ 0.0278 µM), respectively. In [4], this compound came in with a solubility of 620 µM (≈ 357 µg/mL). Besides, in data set [5], the half-maximal inhibitory concentration (IC50) was less than 0.01 µM. The Ratio in [6] came out at 2.6. For the same compound, the fraction unbound in data set [11] was found to be 0.032. The compound further showed a clearance in data set [12] of 34 mL/min/kg. In [14], the logD was determined as 1.
Turning to `COCn1ccnc1-c1nc(N2CC[C@@H](NC(=O)c3[nH]c(C)c(Cl)c3Cl)[C@@H](OC)C2)sc1C(=O)O`, the MIC in data set [2] was 0.25 µg/mL (≈ 0.46 µM); in data set [3] it was less than 0.06 µg/mL; in [7], less than 0.06 µg/mL; in data set [8] it was less than 0.06 µg/mL; in data set [9] it was 16 µg/mL (≈ 29.4 µM); in data set [10], 0.5 µg/mL (≈ 0.92 µM). This compound also registered an MIC in [13] of less than 0.06 µg/mL. The same compound came in with a solubility in [4] of 170 µM (≈ 92.4 µg/mL). In [5], this compound yielded an IC50 of less than 0.01 µM. Besides, the Ratio in [6] is listed as less than 0.9. Further, the fraction unbound in [11] stood at 0.071. In data set [12], this compound showed a clearance of 27 mL/min/kg. For the same compound, in [14], the log distribution coefficient (logD) was 0.24.
On to `CO[C@H]1CN(c2nc(C(=O)O)cs2)CC[C@H]1NC(=O)c1[nH]c(C)c(Cl)c1Cl`, for which the MIC was 0.32 µg/mL (≈ 0.738 µM) in [1]; 0.1 µg/mL (≈ 0.231 µM) in data set [2]; 0.2 µg/mL (≈ 0.462 µM) in [3]; 0.2 µg/mL (≈ 0.462 µM) in [7]; 0.05 µg/mL (≈ 0.115 µM) in data set [8]; greater than 8 µg/mL in data set [9]. For the same compound, the results for the MIC in [10] and in data set [13] were 0.1 µg/mL (≈ 0.231 µM) and 0.035 µg/mL (≈ 0.0808 µM), respectively. In data set [4], this compound returned a solubility of 930 µM (≈ 403 µg/mL). In data set [5], the IC50 is less than 0.01 µM. The Ratio in data set [6] is 15. In addition, the fraction unbound in data set [11] came out at 0.022. Moreover, in data set [12], the clearance was 49 mL/min/kg. In [14], this compound showed a logD of 0.25.
On to `CO[C@H]1CN(c2nc(C(=O)NCC3OCCO3)c(C(=O)O)s2)CC[C@H]1NC(=O)c1[nH]c(C)c(Cl)c1Cl`, for which the MIC in data set [1] is 0.1 µg/mL (≈ 0.178 µM); in [2], 0.79 µg/mL (≈ 1.4 µM); in [3] it was 0.063 µg/mL (≈ 0.112 µM); in data set [7] it was 0.04 µg/mL (≈ 0.0711 µM); in [8] it was 0.013 µg/mL (≈ 0.0231 µM); in data set [9], greater than 8 µg/mL. Moreover, the MIC came to 0.1 µg/mL (≈ 0.178 µM) in data set [10] and 0.02 µg/mL (≈ 0.0356 µM) in data set [13]. Also, in data set [4], the solubility came out at 940 µM (≈ 529 µg/mL). The IC50 in data set [5] is less than 0.01 µM. Further, the Ratio in data set [6] worked out at 3.6. The compound further registered a fraction unbound in [11] of 0.028. This compound returned a clearance in [12] of 33 mL/min/kg. The logD in data set [14] turned out to be 0.76.
For `CO[C@H]1CN(c2nc(-c3nc(C)no3)c(C(=O)O)s2)CC[C@H]1NC(=O)c1[nH]c(C)c(Cl)c1Cl`, the MIC was 0.13 µg/mL (≈ 0.252 µM) in data set [1]; 0.5 µg/mL (≈ 0.97 µM) in data set [2]; 0.13 µg/mL (≈ 0.252 µM) in data set [3]; less than 0.06 µg/mL in data set [7]; less than 0.06 µg/mL in [8]; 32 µg/mL (≈ 62.1 µM) in data set [9]. The MIC in [10] was 0.13 µg/mL (≈ 0.252 µM); in data set [13], less than 0.06 µg/mL. Besides, in [4], the solubility turned out to be 630 µM (≈ 325 µg/mL). The compound also yielded an IC50 in data set [5] of less than 0.01 µM. In addition, the Ratio in data set [6] was 8.7. Besides, the unbound share (fraction unbound) in data set [11] was determined as 0.015. This compound yielded a clearance in data set [12] of 110 mL/min/kg. The same compound had a logD in [14] of 0.07.
As to `CO[C@H]1CN(c2nc3cccc(C(=O)O)c3s2)CC[C@H]1NC(=O)c1[nH]c(C)c(Cl)c1Cl`, the MIC is 0.031 µg/mL (≈ 0.0641 µM) in data set [1]; 0.25 µg/mL (≈ 0.517 µM) in [2]; 0.031 µg/mL (≈ 0.0641 µM) in [3]; 0.032 µg/mL (≈ 0.0662 µM) in data set [7]; less than 0.001 µg/mL in [8]; 8 µg/mL (≈ 16.6 µM) in data set [9]. In data set [10], the MIC turned out to be 0.031 µg/mL (≈ 0.0641 µM). The same compound came in with a solubility in [4] of less than 1 µM. This compound also gave an IC50 in data set [5] of less than 0.01 µM. In data set [6], the Ratio was greater than 31. In [11], this compound gave a fraction unbound of less than 0.01. For the same compound, the clearance in data set [12] was 60 mL/min/kg. Moreover, the logD in data set [14] was found to be 1.7.
On to `CO[C@H]1CN(c2nc(-c3cncc(OCCN(C)C)n3)c(C(=O)O)s2)CC[C@H]1NC(=O)c1[nH]c(C)c(Cl)c1Cl`, for which the MIC in [1] turned out to be 0.19 µg/mL (≈ 0.317 µM); in [2], 0.23 µg/mL (≈ 0.384 µM); in [3], 0.13 µg/mL (≈ 0.217 µM); in data set [7], 0.011 µg/mL (≈ 0.0184 µM); in [9], 60 µg/mL (≈ 100 µM); in data set [10], 0.23 µg/mL (≈ 0.384 µM). In data set [13], the MIC was found to be 0.031 µg/mL (≈ 0.0518 µM). The solubility in data set [4] was 770 µM (≈ 461 µg/mL). Moreover, the IC50 in data set [5] is less than 0.01 µM. Besides, the Ratio in [6] was determined as 5.1. The compound also came in with a fraction unbound in [11] of 0.037. The compound also showed a clearance in [12] of 9.6 mL/min/kg. For the same compound, the logD in data set [14] was found to be 0.8.
